# Assay results taken from ChEMBL document CHEMBL1142303, “Imidazo[2,1-b]thiazole system: a scaffold endowing dihydropyridines with selective cardiodepressant activity” (J Med Chem, 2008).
# pEC50, pIC50: −log10 of the molar value. Calls of active or inactive are those of the source. No cut-off for these calls is given here.
# How the values were obtained:
# [1] = Inotropic activity at L type calcium channel in guinea pig left atrium assessed as decrease in tension; assay type: tissue-based; settings: Cavia porcellus, Cardiac atrium
# Outline: (§1)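 Guinea-pig atria: left atrium driven at 1 Hz for inotropy, spontaneously beating right atrium for chronotropy. Increasing cumulative doses, readout is percent decrease. EC50 (inotropic) and EC30 (chronotropic) by Litchfield–Wilcoxon probit analysis on log concentration–response curves, n = 6–7. Not calculated when the maximum effect was below 50%.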
# [2] = species on record: Cavia porcellus; test: Chronotropic activity at L type calcium channel in guinea pig right atrium assessed as decrease in spontaneous beating at 1 uM relative to control; assay type: tissue-based; design: scale not given: the % may be the effect or the level left; settings: Cardiac atrium
# [3] = species on record: Cavia porcellus; test: Activity at L type calcium channel in K+ depolarized guinea pig aortic strip assessed as inhibition of calcium induced contraction at 5 uM; assay type: tissue-based; design: scale not given: the % may be the effect or the level left; settings: Aorta
# Outline: (§2)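 Guinea-pig aortic strips depolarized with 80 mM K+. Drugs added cumulatively. Readout is percent inhibition of calcium-induced contraction, n = 5–6. Control versus treated values tested at each concentration by Student's t-test, P < 0.05.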
# [4] = species on record: Cavia porcellus; test: Inotropic activity at L type calcium channel in guinea pig left atrium assessed as decrease in tension at 10 uM relative to control; assay type: tissue-based; design: scale not given: the % may be the effect or the level left; settings: Cardiac atrium
# [5] = Displacement of (+)-[5-methyl-3H][…] from L type calcium channel in guinea pig heart ventricles; design: species or system Cavia porcellus
# Outline: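 Guinea-pig ventricular membranes incubated with 0.5 nM (+)-[5-methyl-3H]PN200-110 and test compounds at 0.1–50 µM in a competitive radioligand assay. Ki and IC50 reported as mean ± S.E.M. Student's t-test, significance P < 0.001.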
# [6] = species on record: Cavia porcellus; test: Chronotropic activity at L type calcium channel in guinea pig right atrium assessed as decrease in spontaneous beating; assay type: tissue-based; settings: Cardiac atrium; outline: as §1
# [7] = test system: HEK293; test: (§3) Displacement of (+)-[5-methyl-3H][…] from L type calcium channel Cav1.2a in rabbit expressed in HEK293 cells; assay type: cell-based; settings: Oryctolagus cuniculus
# Outline: (§4)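 Intact HEK-293 cells transfected with rabbit Cav1.2a (α1C-a) or Cav1.2b (α1C-b) plasmid, labelled with (+)-[5-methyl-3H]PN200-110. Nonspecific binding about 10–20% of total. IC50 is mean ± S.E.M. of three independent experiments.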
# [8] = test system: HEK293; test: (§5) Displacement of (+)-[5-methyl-3H][…] from L type calcium channel Cav1.2b in rabbit expressed in HEK293 cells; assay type: cell-based; settings: Oryctolagus cuniculus; outline: as §4
# [9] = test system: Heart; test: Cardiovascular activity in perfused guinea pig heart assessed as change in coronary perfusion pressure at 1 uM by ECG; assay type: functional, Cavia porcellus
# Outline: (§6)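 Guinea-pig heart: values are % change from basal. Parameters are +(dP/dt)max, heart rate, coronary perfusion pressure, PR and QT intervals. Highest concentration tested 10 µM.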
# [10] = test system: Heart; test: Cardiovascular activity in perfused guinea pig heart assessed as change in heart rate at 10 nM by ECG; assay type: functional, Cavia porcellus; outline: as §6
# [11] = species on record: Cavia porcellus; test: Activity at L type calcium channel in K+ depolarized guinea pig longitudinal smooth muscle assessed as inhibition of calcium induced contraction at 5 nM; design: scale not given: the % may be the effect or the level left
# [12] = test system: Heart; test: Cardiovascular activity in perfused guinea pig heart assessed as change in atrioventricular conduction time at 1 uM by ECG; assay type: functional, Cavia porcellus
# [13] = test system: Heart; test: Cardiovascular activity in perfused guinea pig heart assessed as change in ventricular repolarization time at 10 nM by ECG; assay type: functional, Cavia porcellus; outline: as §6
# [14] = test system: Heart; test: Cardiovascular activity in perfused guinea pig heart assessed as change in maximal rate of rise in left ventricular pressure at 10 nM by ECG; assay type: functional, Cavia porcellus; outline: as §6
# [15] = species on record: Cavia porcellus; test: Chronotropic activity at L type calcium channel in guinea pig right atrium assessed as decrease in spontaneous beating at 0.1 uM relative to control; assay type: tissue-based; design: scale not given: the % may be the effect or the level left; settings: Cardiac atrium
# Outline: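 Spontaneously beating guinea-pig right atrium: % decrease in rate vs control. Drugs added cumulatively at increasing concentrations, compared with control at each concentration (Student's t-test, P<0.05). Mean ± S.E.M.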
# [16] = as §3; assay type: cell-based, Oryctolagus cuniculus; outline: as §4
# [17] = species on record: Cavia porcellus; test: Activity at L type calcium channel in K+ depolarized guinea pig aortic strip assessed as inhibition of calcium induced contraction at 1 uM; assay type: tissue-based; design: scale not given: the % may be the effect or the level left; settings: Aorta
# Outline: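 Guinea-pig aortic strips depolarized with K+ (80 mM); % inhibition of Ca2+-induced contraction vs control. Drugs added cumulatively, compared with control at each concentration (Student's t-test, P<0.05). Mean ± S.E.M.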
# [18] = as §5; assay type: cell-based, Oryctolagus cuniculus; outline: as §4
# [19] = test system: Heart; test: Cardiovascular activity in perfused guinea pig heart assessed as change in maximal rate of rise in left ventricular pressure at 10 uM by ECG; assay type: functional, Cavia porcellus
# Outline: (§7)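 Perfused guinea-pig heart. Percentage change from basal value at the highest concentration tested, 10 µM. Parameters: +(dP/dt)max, heart rate, coronary perfusion pressure, PR interval and QT interval from ECG.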
# [20] = species on record: Cavia porcellus; test: Chronotropic activity at L type calcium channel in guinea pig right atrium assessed as decrease in spontaneous beating at 10 uM relative to control; assay type: tissue-based; design: scale not given: the % may be the effect or the level left; settings: Cardiac atrium
# [21] = Activity at L type calcium channel in K+ depolarized guinea pig longitudinal smooth muscle assessed as inhibition of calcium induced contraction; design: species or system Cavia porcellus
# [22] = test system: Heart; test: Cardiovascular activity in perfused guinea pig heart assessed as change in ventricular repolarization time at 10 uM by ECG; assay type: functional, Cavia porcellus; outline: as §7
# [23] = species on record: Cavia porcellus; test: Activity at L type calcium channel in K+ depolarized guinea pig aortic strip assessed as inhibition of calcium induced contraction at 50 uM; assay type: tissue-based; design: scale not given: the % may be the effect or the level left; settings: Aorta; outline: as §2
# [24] = species on record: Cavia porcellus; test: Inotropic activity at L type calcium channel in guinea pig left atrium assessed as decrease in tension at 1 uM relative to control; assay type: tissue-based; design: scale not given: the % may be the effect or the level left; settings: Cardiac atrium
# [25] = species on record: Cavia porcellus; test: Activity at L type calcium channel in K+ depolarized guinea pig longitudinal smooth muscle assessed as inhibition of calcium induced contraction at 10 uM; design: scale not given: the % may be the effect or the level left
# [26] = test system: Heart; test: Cardiovascular activity in perfused guinea pig heart assessed as change in atrioventricular conduction time at 10 uM by ECG; assay type: functional, Cavia porcellus; outline: as §7
# [27] = test system: Heart; test: Cardiovascular activity in perfused guinea pig heart assessed as change in coronary perfusion pressure at 10 uM by ECG; assay type: functional, Cavia porcellus; outline: as §7
# [28] = test system: Heart; test: Cardiovascular activity in perfused guinea pig heart assessed as change in heart rate at 10 uM by ECG; assay type: functional, Cavia porcellus; outline: as §7
structure (smiles),measurement,setting,value
COC(=O)C1=C(C)NC(C)=C(C(=O)OC)C1c1c(C(F)(F)F)nc2sccn12,pEC50,[1],7.15
same,Activity,[2],54%
same,Activity,[3],34%
same,Activity,[4],90%
same,Log Ki,[5],-5.35
same,EC30,[6],570 nM
same,Activity,[7],inactive
same,Activity,[8],inactive
COC(=O)C1=C(C)NC(C)=C(C(=O)OC)C1c1ccccc1[N+](=O)[O-] [NIFEDIPINE],pEC50,[1],6.59
same,Activity,[9],-36%
same,Activity,[10],-60%
same,Activity,[11],70%
same,Activity,[4],97%
same,Activity,[12],66%
same,Log Ki,[5],-8.83
same,Activity,[13],37%
same,EC30,[6],25 nM
same,Activity,[14],-96%
same,Activity,[15],85%
same,pIC50,[16],7.35
same,Activity,[17],82%
same,pIC50,[18],8.44
COC(=O)C1=C(C)NC(C)=C(C(=O)OC)C1c1c(Cl)nc2sc(C)cn12,pEC50,[1],7.25
same,Activity,[19],-35%
same,Activity,[20],22%
same,pIC50,[21],5.69
same,Activity,[22],-16%
same,Activity,[23],19%
same,Activity,[24],63%
same,Activity,[25],93%
same,Log Ki,[5],< -5
same,Activity,[26],61%
same,Activity,[27],14%
same,Activity,[28],6%
